# Source: PubChem BioAssay
# Pf gamet viab: P. falciparum stage V gametocyte viability inhibition | hit rate 0.065% among 150,000 | P. falciparum stage V gametocytes, ATP luminescence, 24 h | inhibition, % at 10.9 µM;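 active = inhibition above the mean plus 3 SD of compounds within the control limits, set per campaign, cut at about 38% in these data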;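 also: 0% = DMSO wells and 100% = medium only without gametocytes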
# MT stabilize HCS: microtubule stabilizers in HeLa cells. AID 2205. HeLa tubulin immunostaining HCS, 24 h; share of cells brighter than vehicle mean+2SD. hit rate 0.83% among 200,000. % tubulin-high responders, % at 10 µM;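 active = plate Z-score above 3 for both tubulin-high and condensed-nucleus cell shares, with cell loss under 80%, at 10 µM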;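 also: anti alpha tubulin signal scored within the nucleus-defined area of each cell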
# WT yeast gro inh: growth inhibition of WT yeast, mitochondrial fusion screen; mitochondrial fusion phenotypic screen, WT strain; inhibition, % at 10 µM; hit rate 2.1% among 190,000; in the data active = inhibition above about 58%; tested in S. cerevisiae
# KCC2 mod: modulates chloride dependent transport by human KCC2; hit rate 2.2% among 190,000; B-score of Tl+ flux slope (higher = more flux/activation; lower = inhibition) at 10 µM; KCC2 cells, thallium flux FluoZin-2 fluorescence;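 active = thallium flux slope and its plate-corrected score both differing from the plate sample mean at a set confidence after two filtering rounds, in either direction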;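 also: slope of fluorescence scaled to starting intensity during 10 to 20 s after thallium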
# b-catenin transl: modulators of beta-catenin nuclear translocation; HeLa beta-catenin nuclear translocation, immunofluorescence imaging; nuclear translocation activity, % at 5 µM; hit rate 0.3% among 190,000;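 active = nuclear translocation activity above 50% at 5 µM, with a well cell count of 50 or more; inconclusive = wells under 50 cells across six images, flagged as toxic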;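 also: per-cell ratio of nuclear to cytoplasmic median beta-catenin stain intensity; plate controls were DMSO negative control for no effect and GSK-3 inhibitor IX positive control for full effect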
#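 System: HeLa cells, endogenous beta-catenin; compound dosing: 5 µM primary single dose, 0.1% DMSO, 0.02–20 µM confirmation series; incubation: 24 h compound exposure at 37°C, 5% CO2; signal: beta-catenin immunofluorescence imaging with DAPI; evaluation: % activation, nuclear-to-cytoplasmic median beta-catenin signal ratio per cell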
# KCC2 secondary: confirmation of human KCC2 transport modulators; shares compounds with KCC2 mod; HEK293-KCC2, thallium flux, FluoZin2 fluorescence; hits give high values; normalised thallium flux (F/F0 slope) at 10 µM; hit rate 15% among 3,700;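 active = thallium flux slope above the same plate's solvent-only control mean plus 3 SD; inconclusive = the two replicate wells disagree; inactive = no significant difference from solvent-only control wells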
# KCC2 bumet counter: thallium flux persisting under bumetanide in KCC2 cells, counter-screen secondary assay | shares compounds with KCC2 mod | HEK293-KCC2 + bumetanide/ouabain, thallium flux FluoZin2; hits give high values | normalized thallium flux at 10 µM | hit rate 49% among 3,700;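 active = thallium entry rate above the same plate's blocked-transporter control wells by more than 3 SD; inconclusive = the two repeat wells disagree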;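 also: raw slope of fluorescence over initial fluorescence between 10 and 20 s after thallium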
# KCC2 sec2: confirmation of human KCC2 transport modulators; shares compounds with KCC2 mod; HEK293-KCC2, thallium flux FluoZin2 fluorescence; actives lie on both sides; F/F0 rise rate, 10–20 s post-thallium; normalized thallium flux at 10 µM; hit rate 23% among 3,700; AID 1715;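 active = thallium flux slope more than 3 SD above or below the plate's solvent-only control mean, mostly below; inconclusive = the two repeat wells disagreed; inactive = no significant shift from solvent-only controls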;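 also: raw slope with 0.1% DMSO as baseline and bumetanide as block control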
# HEK293 Tl flux: counter-screen for KCC2 modulators: effect in parental HEK293 cells; thallium flux FluoZin2, ouabain; baseline-ratio fluorescence slope, 10–20 s after thallium; hit rate 46% among 3,700; thallium flux rate (normalised fluorescence) at 10 µM; shares compounds with KCC2 mod; AID 1716;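 active = thallium flux rate significantly above the same plate's solvent-only control wells, beyond their mean plus 3 SD; inconclusive = the two replicate wells gave conflicting results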
# KCC2 ouabain: modulates human KCC2 on retest with ouabain | shares compounds with KCC2 mod | HEK293-KCC2, thallium flux FluoZin2 fluorescence; bidirectional: low = inhibitor, high = activator | raw Tl+ flux slope (below DMSO = inhibition, above = activation) at 10 µM | hit rate 48% among 3,700;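 active = thallium flux slope beyond 3 SD from same-plate DMSO control mean in most replicates, usually higher, sometimes lower; inconclusive = repeat tests gave conflicting results; inactive = no significant difference from controls in most replicates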;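 also: slope of initial-normalized fluorescence between seconds 10 and 20 after thallium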
# HEK counter2: acts in parental HEK cells, second KCC2 counter-screen | hit rate 33% among 3,700 | AID 1718 | thallium flux slope at 10 µM | HEK293 parental, thallium flux FluoZin-2 fluorescence slope | shares compounds with KCC2 mod;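 active = thallium flux slope above the same plate's solvent-control mean plus 3 SD in both duplicate wells; inconclusive = duplicate wells that disagreed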;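 also: run without ouabain in cells lacking the KCC2 cotransporter; slope of fluorescence scaled to its starting value between 10 and 20 s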
# An asterisk follows results filed as active; ? = inconclusive; . = not tested or not shown. Most compounds without a hit are left out; they make up all but 4% or so of the library.
SMILES,Pf gamet viab,MT stabilize HCS,WT yeast gro inh,KCC2 mod,b-catenin transl,KCC2 secondary,KCC2 bumet counter,KCC2 sec2,HEK293 Tl flux,KCC2 ouabain,HEK counter2
COc1cc(C)c(C)cc1S(=O)(=O)N1CCN(Cc2ccccc2)CC1,.,4,-2,.,0,0.0054,0.005,0.025*,0.0067,?,0.011
CCCCn1c(NC(=O)c2ccccc2)nc2ccccc21,.,4,35,13*,0,0.0099,0.03*,0.032,?,0.03*,?
CCn1c2ccccc2c2cc(NC(=O)COc3ccc(OC)cc3)ccc21,.,2,34,-0.0075,.,.,.,.,.,.,.
O=C(NC(=S)Nc1ccccc1Cl)c1cncc(Br)c1,-6,.,.,.,.,.,.,.,.,.,.
N#C/C(=C\c1ccc(-c2ccccc2Cl)o1)C(=O)Nc1nc2ccccc2s1,-2,2,1,6.8*,-1,0.0069,0.024*,0.037,0.032*,0.029*,0.034*
CCCOc1ccccc1C1CC(=O)NC(C)=C1C(=O)OCC(C)C (stereo not given),-14,2,13,-0.44,1,.,.,.,.,.,.
COc1ccccc1-c1nnc(SCC(=O)Nc2c(Cl)cccc2Cl)o1,-27,4,-1,.,2,.,.,.,.,.,.
COC(=O)c1ccc(-c2ccc(Cl)cc2)nc1C,.,2,9,-0.25,.,.,.,.,.,.,.
COc1cc(NC(=O)C2CC(c3c(F)cccc3Cl)=NO2)cc(OC)c1OC (stereo not given),3,.,.,.,.,.,.,.,.,.,.
O=C(CSc1nnc(COc2cccc3cccnc23)o1)c1ccc(F)cc1,8,4,11,.,-6,0.0067,0.0052,0.033,0.0035,0.015*,0.011
CC(C)n1c(=S)[nH]c2scc(-c3cccs3)c2c1=O,3,.,.,110*,2,0.023*,0.092*,0.088*,0.09*,0.093*,0.085*
CCN(CC)c1ccc(/C=N/NC(=O)OC)c(O)c1,-11,4,-15,1.2,1,.,.,.,.,.,.
COc1ccccc1/C=C(\NC(=O)c1ccc(OC)c(OC)c1)C(=O)Nc1cc([N+](=O)[O-])ccc1C,.,2,8,5.2*,0,0.015,0.0045,0.028,0.0068,0.017,0.0095
O=C1C=C(Nc2ccccc2C(=O)O)c2ccccc2C1=O,7,.,.,0.14,0,.,.,.,.,.,.
NC(=S)c1ncc(C(F)(F)F)cc1Cl,3,.,.,1.2,1,.,.,.,.,.,.
COc1ccc(-c2ccnc(-c3ccncc3)n2)cc1,-5,.,.,-0.38,6,.,.,.,.,.,.
COc1cc(C)c(/C=C(\C#N)C(=O)Nc2cccc(C)c2)cc1C(C)C,6,3,-3,-0.0044,.,.,.,.,.,.,.
Fc1ccc(NC(=S)Nc2nccs2)cc1,-2,3,73,77*,-3,0.03*,0.064*,?,0.1*,0.083*,0.026*
O=C(/C=C/c1ccccc1)N1CCC(Cc2ccccc2)CC1,22,1,3,.,0,0.0068,0.006,0.027,0.0068,0.014*,0.01
COc1ccc(OC)c(NC(=O)C(=O)NNC(=O)C23CC4CC(CC(C4)C2)C3)c1,-10,.,.,135*,0,0.044*,0.11*,0.071*,0.1*,0.081*,0.045*
Cc1cccc(/C=N/NC(=O)C(C)Nc2cccc3ccccc23)n1 (stereo not given),.,2,65,.,7,0.0083,0.0055,0.031,0.0043,0.018,0.011
COc1cccc(/C=N/Nc2snc(SC)c2C#N)c1O,14,2,14,31*,4,0.023*,0.082*,0.038,0.039*,0.055*,0.014*
O=C1OCCC1Sc1nc2ccccc2c(=O)n1-c1ccc(F)cc1 (stereo not given),-27,8,-19,2.3,0,.,.,.,.,.,.
O=C(CCCc1c[nH]c2ccccc12)NCc1ccc2c(c1)OCO2,-6,1,-26,-4.5*,-2,0.0068,0.0065,0.028,0.0065,?,0.0098
O=C(Cn1ccc2ccccc2c1=O)NCCC(=O)N1CCN(c2cccc(Cl)c2)CC1,.,1,10,-2.8*,-7,0.0073,0.0066,0.034,0.0073,?,0.011
SMILES,Pf gamet viab,MT stabilize HCS,WT yeast gro inh,KCC2 mod,b-catenin transl,KCC2 secondary,KCC2 bumet counter,KCC2 sec2,HEK293 Tl flux,KCC2 ouabain,HEK counter2
Cc1ccc2c(c1)C(c1ccccc1)CC(=O)O2 (stereo not given),-18,.,.,-0.0029,0,.,.,.,.,.,.
CC(C(=O)N=c1sc2ccccc2n1C)N1C(=O)C2CC=CCC2C1=O (stereo not given),27,6,4,.,-5,0.0072,?,?,0.0073,?,0.011
c1ccc(COc2ccccc2CNc2nn[nH]n2)cc1,-1,4,5,-1.2,0,.,.,.,.,.,.
COc1cc(NS(=O)(=O)c2ccc(C)cc2)c2ncccc2c1,.,11,2,49*,4,0.028*,0.093*,0.035,?,0.062*,?
Cc1ccc(-c2n[nH]c(=S)n2/N=C/C=C\c2ccccc2[N+](=O)[O-])cc1,-10,4,.,7.7*,1,0.0075,0.0092*,0.033,0.011*,?,0.014*
O=C(CSCc1ccc(F)cc1)N1CCN(c2ccc(F)cc2)CC1,.,3,-10,-3.6*,5,0.0063,?,0.032,0.0037,0.017*,0.011
OC(CNCC1CCCO1)Cn1c2ccc(Cl)cc2c2cc(Cl)ccc21 (stereo not given),.,20,7,0.013,3,.,.,.,.,.,.
CC(=O)c1cccc(NC(=S)NC(=O)c2ccc(Cl)cc2)c1,26,3,0,5.5*,-4,0.0059,0.016*,0.031,0.011*,?,?
N#Cc1c(C(F)(F)F)cc(Cc2ccccc2)nc1SCC(=O)NCC(=O)O,-9,.,.,.,.,.,.,.,.,.,.
Cc1cccc(C)c1OC1(c2ccccc2)OC(=O)c2ccccc21 (stereo not given),.,3,5,-0.57,-1,.,.,.,.,.,.
CN(C(=O)COc1cc(=O)n(C)c2ccccc12)c1ccc(Cl)cc1,.,2,2,.,.,.,.,.,.,.,.
O=C(O)c1cccc(NC(=S)NC(=O)c2ccncc2)c1,-43,11,6,-0.019,-2,.,.,.,.,.,.
CCCS(=O)(=O)N1CCC(C(=O)N2CCC(Cc3ccccc3)CC2)CC1,.,4,1,.,0,0.0076,0.0066,0.029,0.0075,0.028*,0.01
